The values that follow come from ChEMBL document CHEMBL1135218, “Structure-based design, synthesis, and biological evaluation of irreversible human rhinovirus 3C protease inhibitors. Part 7: structure-activity studies of bicyclic 2-pyridone-containing peptidomimetics” (Bioorg Med Chem Lett, 2002).

For experiment [1], the system named is HeLa. Kind of experiment: Cytotoxic concentration against uninfected H1HeLa cell line. It counts as functional. To be noted: Homo sapiens.
The test system of experiment [2] is HeLa. Kind of experiment: Compound was tested for the antirhinoviral activity against human rhinovirus (HRV-14) infected H1HeLa cells. Type of experiment: functional, cell-based.
The target of experiment [3] is T1, Human rhinovirus A protease (Human rhinovirus sp.) (UniProt Q4U254).
T1 sequence (whole entry): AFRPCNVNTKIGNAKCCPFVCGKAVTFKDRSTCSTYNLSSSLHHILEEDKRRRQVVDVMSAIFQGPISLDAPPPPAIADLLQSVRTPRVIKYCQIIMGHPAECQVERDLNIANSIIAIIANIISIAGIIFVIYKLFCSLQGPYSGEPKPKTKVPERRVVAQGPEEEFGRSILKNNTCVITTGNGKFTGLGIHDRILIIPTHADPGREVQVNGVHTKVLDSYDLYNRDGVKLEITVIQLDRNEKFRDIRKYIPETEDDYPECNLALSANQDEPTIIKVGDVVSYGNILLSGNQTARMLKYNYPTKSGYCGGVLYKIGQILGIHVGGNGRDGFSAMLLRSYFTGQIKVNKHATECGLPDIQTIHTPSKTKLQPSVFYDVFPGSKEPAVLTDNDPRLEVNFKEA
Kind of experiment: The compound was tested for the inhibitory activity against human rhinovirus-14 3C Protease. An outline of the steps: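 HRV-14 3C protease was exposed to the irreversible inhibitor. Inactivation was expressed as the second-order rate constant kobs/[I] in M-1 s-1.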

Experiment [4] concerns HeLa. Kind of experiment: (§1) Tested for antirhinoviral activity of compound against HRV 10 infected H1HeLa cells; Cytotoxicity at > 10 uM. Type of experiment: functional, cell-based. To be noted: Homo sapiens.
Experiment [5] has as its system HeLa. The experiment is described as follows: (§2) Tested for antirhinoviral activity of compound against HRV 3 infected H1HeLa cells; Cytotoxicity at > 10 uM. It counts as functional, cell-based. To be noted: Homo sapiens.
The subject of experiment [6] is HeLa. The experiment is described as follows: Tested for antirhinoviral activity of compound against HRV 9 infected H1HeLa cells; Cytotoxicity at > 10 uM. It counts as functional. As to conditions: Homo sapiens.
Experiment [7] deals with HeLa. Kind of experiment: (§3) Tested for antirhinoviral activity of compound against HRV 39 infected H1HeLa cells; Cytotoxicity at > 10 uM. Type of experiment: functional. As to conditions: Homo sapiens.
In experiment [8] the test system is HeLa. Kind of experiment: (§4) Tested for antirhinoviral activity of compound against HRV 87 infected H1HeLa cells; Cytotoxicity at > 10 uM. Type of experiment: functional, cell-based. As to conditions: Homo sapiens.
Experiment [9] deals with HeLa. The experiment is described as follows: (§5) Tested for antirhinoviral activity of compound against HRV 25 infected H1HeLa cells; Cytotoxicity at > 10 uM. Type of experiment: functional. To be noted: Homo sapiens.
Experiment [10] deals with HeLa. The description is as §4. It counts as functional. To be noted: Homo sapiens.
For experiment [11], the system named is HeLa. Described as §3. Type of experiment: functional, cell-based. As to conditions: Homo sapiens.
Experiment [12] relates to HeLa. The experiment is described as follows: Tested for antirhinoviral activity of compound against HRV 9 infected H1HeLa cells. Type of experiment: functional, cell-based. As to conditions: Homo sapiens.
For experiment [13], the system named is HeLa. Kind of experiment: (§6) Tested for antirhinoviral activity of compound against HRV 16 infected H1HeLa cells; Cytotoxicity at > 10 uM. Type of experiment: functional, cell-based. To be noted: Homo sapiens.
The test system of experiment [14] is HeLa. The experiment is described as §6. Type of experiment: functional. As to conditions: Homo sapiens.
Experiment [15] relates to HeLa. The description is as §1. Type of experiment: functional. As to conditions: Homo sapiens.
Experiment [16] has as its system HeLa. The experiment is described as follows: (§7) Tested for antirhinoviral activity of compound against HRV 14 infected H1HeLa cells; Cytotoxicity at > 10 uM. Type of experiment: functional, cell-based. As to conditions: Homo sapiens.
Experiment [17] deals with HeLa. Kind of experiment: (§8) Tested for antirhinoviral activity of compound against HRV 2 infected H1HeLa cells; Cytotoxicity at > 10 uM. It counts as functional. To be noted: Homo sapiens.
Experiment [18] deals with HeLa. The description is as §5. It counts as functional, cell-based. As to conditions: Homo sapiens.
For experiment [19], the system named is HeLa. The experiment is described as §7. Type of experiment: functional. As to conditions: Homo sapiens.
In experiment [20] the test system is HeLa. The description is as §2. Type of experiment: functional. To be noted: Homo sapiens.
Experiment [21] has as its system HeLa. The experiment is described as §8. To be noted: Homo sapiens. Type of experiment: functional, cell-based.

A word on the CC50: it is the concentration at which the toxic effect on the cells reaches its halfway point. Read a high CC50 as better tolerance by the cells. By EC50 is commonly meant the concentration needed to bring the measured effect to its halfway point. The low end stands for higher potency in that assay, the high end for lower potency in that assay. `CCOC(=O)/C=C/[C@H](CCC(N)=O)NC(=O)[C@@H]1CS[C@H]2CC[C@H](NC(=O)OCc3ccccc3)C(=O)N21`: the 50% cytotoxic concentration (CC50) in the experiment on HeLa [1] is over 10000 nM. For the same molecule, the EC50 in the experiment with HeLa [2] is over 10000 nM. The molecule also yielded a K obs / 1 in experiment [3] of 26 M⁻¹ s⁻¹.
On to `CCOC(=O)/C=C/[C@H](CCC(N)=O)NC(=O)[C@H](Cc1ccccc1)n1cccc(NC(=O)OCc2ccccc2)c1=O`, for which the midpoint of cytotoxicity in the experiment with HeLa [1], the CC50, lay at 50000 nM. In the experiment on HeLa [2], a half-maximal effect (EC50) was put at 33 nM. The molecule further displayed a K obs / 1 in experiment [3] of 114000 M⁻¹ s⁻¹.
The EC90 is the concentration needed for an effect of 90%. As for `CCOC(=O)/C=C/[C@H](C[C@@H]1CCNC1=O)NC(=O)[C@@H]1CCc2ccc(NC(=O)c3cc(C)on3)c(=O)n21`, the concentration for a half-maximal effect (EC50) came to 41 nM in the experiment on HeLa [4]; 43 nM in the experiment on HeLa [5]; 58 nM with HeLa [8]; 162 nM in the experiment with HeLa [2]; 16 nM in the experiment with HeLa [11]; 121 nM in the experiment with HeLa [12]. For the same molecule, the concentration giving a half-maximal response (EC50) was 72 nM with HeLa [13], 162 nM in the experiment on HeLa [16], 162 nM with HeLa [18] and 37 nM in the experiment with HeLa [21]. Besides, the 90% effect concentration (EC90) in the experiment on HeLa [6] was determined as 257 nM; in the experiment with HeLa [7], 152 nM; with HeLa [9] it was 616 nM; with HeLa [10] it was 110 nM; in the experiment with HeLa [14], 303 nM; in the experiment with HeLa [15], 175 nM. Besides, the 90% effect concentration (EC90) in the experiment on HeLa [17] turned out to be 119 nM; in the experiment with HeLa [19] it was 298 nM; in the experiment with HeLa [20], 133 nM. In the experiment on HeLa [1], the CC50 was over 10000 nM. In [3], this molecule showed a K obs / 1 of 177000 M⁻¹ s⁻¹.
In the experiment on HeLa [1], `CCOC(=O)/C=C/[C@H](CCC(N)=O)NC(=O)[C@@H]1CCc2ccc(NC(=O)OCc3ccccc3)c(=O)n21` returned a CC50 of over 100000 nM. The 50% effective concentration (EC50) in the experiment on HeLa [2] was found to be 9000 nM. This molecule yielded a K obs / 1 in experiment [3] of 4540 M⁻¹ s⁻¹.
`CCOC(=O)/C=C/[C@H](CCC(N)=O)NC(=O)Cn1cccc(NC(=O)OCc2ccccc2)c1=O` gave a CC50 in the experiment with HeLa [1] of over 10000 nM. The molecule also had an EC50 in the experiment with HeLa [2] of over 10000 nM. The molecule also displayed a K obs / 1 in experiment [3] of 348 M⁻¹ s⁻¹.
